Bioassay records deposited in PubChem BioAssay by The Scripps Research Institute Molecular Screening Center.
Rows were chosen to be rich in hits. Some 0.59% of all compounds tested hit in one or more screens of this group.
TRPN1 ag: zebrafish TRPN1 channel agonists, primary screen, cell-based, HEK293, calcium fluorescence | AID 1424, 2008 | activation, % at 3 µM | HEK293 zebrafish TRPN1-YFP, Fluo-8 calcium fluorescence; 100% = response to 87 µM carbachol | transient receptor potential cation channel N1 (TRPN1/NompC), Danio rerio | actives 0.18% (n = 220,000);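 active = activation above its plate's cutoff, the mean activation of test wells on that plate plus 3 SD, cut at about 19% in these data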;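 also: 0% = DMSO alone and 100% = 87 µM carbachol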
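Material: zebrafish TRPN1-YFP in HEK293 cells; Doses: single test compound dose, 3 µM nominal, 0.3% DMSO; Timing: dye loading 1 h at 37 °C, then 30 min room temperature; Technique: intracellular calcium fluorescence with Fluo-8; Benchmarks: high carbachol 87 µM, low DMSO alone.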
V1aR counter: agonists of human V1a receptor, primary screen, counter-screen for OXTR agonist project, fluorescence, CHO-V1R cells; Vasopressin V1a receptor (Homo sapiens), P37288; Fluo-8 calcium fluorescence, agonist mode; 0% DMSO, 100% 3 nM vasopressin; activation, % at 3 µM; actives 0.25% (n = 320,000);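 active = activation above the mean activation of all tested compounds plus 3 SD, per screening run, cut at about 20% in these data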;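 also: signal is peak over basal fluorescence ratio across a 100 second FLIPR read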
Target sequence (P37288 whole entry, looked up): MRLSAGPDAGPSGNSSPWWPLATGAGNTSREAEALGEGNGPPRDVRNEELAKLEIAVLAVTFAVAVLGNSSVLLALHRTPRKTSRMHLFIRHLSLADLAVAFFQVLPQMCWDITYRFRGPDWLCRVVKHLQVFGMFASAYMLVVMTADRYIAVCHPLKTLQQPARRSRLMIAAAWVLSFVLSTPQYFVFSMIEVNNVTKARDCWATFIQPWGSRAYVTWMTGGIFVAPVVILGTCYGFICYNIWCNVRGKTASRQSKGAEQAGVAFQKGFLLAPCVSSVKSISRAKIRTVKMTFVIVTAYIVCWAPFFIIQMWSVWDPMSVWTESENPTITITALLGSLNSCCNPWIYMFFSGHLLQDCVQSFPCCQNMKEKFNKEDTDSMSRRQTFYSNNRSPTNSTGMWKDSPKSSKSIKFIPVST
OXTR potentiator: human OXTR potentiators, primary screen, fluorescence, CHO-OTR cells, Fluo-8 calcium. actives 0.061% (n = 320,000). Oxytocin receptor (Homo sapiens), P30559. Fluo-8 calcium fluorescence, potentiator mode; 0% = oxytocin EC15, 100% = EC100. AID 2445, 2010. activation, % at 3 µM;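 active = activation above that plate's cutoff, the mean activation of tested compounds plus 3 SD, cut at about 6.6% in these data, passing the limit was not always enough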;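 also: 100% uses oxytocin at 75 nM as the full agonist control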
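Replication – single well per compound, singlicate · Assay system – CHO cell line stably expressing human OTR · Timing – 6 min pre-incubation, 100 s read · Measure – normalized max/min fluorescence ratio, % activation · Doses – 3.0 µM, one dose · Detection – Fluo-8 calcium dye fluorescence · Probe or stimulus – oxytocin near EC15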
OXTR ag: human OXTR agonists, primary screen, fluorescence, CHO-OTR cells, Fluo-8 calcium; actives 0.32% (n = 320,000); Oxytocin receptor (Homo sapiens), P30559; AID 2435, 2010; activation, % at 3 µM; Fluo-8 calcium fluorescence; normalized: DMSO 0%, oxytocin 100%;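 active = activation above the mean of all tested compounds plus 3 SD, cutoff set per screening run, cut at about 20% in these data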;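 also: peak over basal fluorescence ratio from a 100 s FLIPR kinetic read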
TRPML3 ag: human TRPML3 channel agonists, primary screen, cell-based, HEK293 TRPML3-YFP, Fluo-8 calcium fluorescence, 3 µM; Mucolipin-3 (Homo sapiens), Q8TDD5; 100% = the carbachol control signal; activation, % at 3 µM; actives 0.29% (n = 220,000); AID 1448, 2008;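 active = activation above its plate's cutoff, the mean activation of the plate's test wells plus 3 SD, cut at about 12% in these data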;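 also: 0% = DMSO only wells and 100% = carbachol wells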
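Test system: TRPML3-YFP stable HEK293 cells. Doses: single point at 3 µM. Incubation: dye loading 1 h 37 °C then 30 min ambient, 125 s read. Signal: Fluo-8 calcium dye fluorescence, ex 470-495, em 515-575 nm. Measure: percent activation from peak-to-basal fluorescence ratio, scaled between DMSO and carbachol.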
The depositor's hits bear a star; x = no result shown.

SMILES	TRPN1 ag	V1aR counter	OXTR potentiator	OXTR ag	TRPML3 ag
COc1ccc(CN(C)C(=O)c2oc3ccccc3c2CSC)cc1F	x	0	-4	0	x
COc1cc(/C=C/C(=O)CC(=O)/C=C/c2ccc(O)c(OC)c2)ccc1O	11	24*	-22	33*	8
CCOC(=O)c1ccc(NC(=O)Nc2ccc(F)cc2)cc1	21*	11	-12	14	10
Cn1c(=O)c(C(=O)NNC(=O)c2ccccc2Br)c(O)c2ccccc21	x	2	-5	0	x
CC1CC(NC(=O)c2c(O)nc3sccn3c2=O)CC(C)(C)C1 (stereo not drawn)	x	-2	-10	-1	x
COc1ccc(CC(=O)Nc2ccc(N(C)C)c3ccccc23)cc1	x	-1	-3	-3	x
CC(C)Cc1ccc(C(C)C(=O)Nc2cccnc2)cc1 (stereo not drawn)	x	43*	-26	46*	x
COc1cc(C(C)=O)ccc1OCC(=O)OC(C)C(=O)c1ccc(F)cc1 (stereo not drawn)	x	4	-5	4	x
N#Cc1c(NC(=S)NC(=O)c2ccccc2)sc2c1CCN(CCc1ccccc1)C2	24*	57*	-15	28*	14*
Cc1[nH]c2ccccc2c1C(=O)CSc1ccc(Cl)cc1	0	1	-22	-1	1
CCCOc1ccc(OC(=O)c2ccc(Br)o2)cc1	0	64*	-24	42*	0
COc1ccc(NC(=O)C(C)Oc2ccc(/C(C)=N\O)cc2)cc1 (stereo not drawn)	10	33*	-23	40*	4
O=S(=O)(/N=S1/CC=CCN1S(=O)(=O)c1ccccc1)c1ccccc1 (stereo not drawn)	0	31*	-15	29*	2
CC1(c2ccc(OC(F)F)cc2)NC(=O)N(CC(=O)c2ccc3c(c2)OCO3)C1=O (stereo not drawn)	x	39*	-22	41*	x
Cc1cccn2cc(CNC(=O)C3CCCCC3)nc12	0	0	-1	0	1
O=C(CNC(=O)c1cccc(F)c1)N/N=C/c1cccs1	x	1	0	-1	x
CCc1cc(CNC(=O)c2cc(COc3ccc(C)nc3)on2)on1	x	2	5	1	x
CC(C)(C)c1cc(O)c(C(C)(C)C)cc1O	x	48*	-26	71*	x
COc1ccc(OCCN2CCN(C(=O)c3ccc(OC)c(OC)c3)CC2)cc1	x	3	-3	2	x
CC1CCCCN1C(=O)NC1CC(=O)N(c2ccc3c(c2)OCCO3)C1 (stereo not drawn)	x	1	-6	1	x
Cc1ncc(CSc2ccc(Cl)cc2)c(CO)c1O	x	3	-13	-1	x
S=C(Nc1ccc(Cl)c(Cl)c1)NC1CCN(Cc2ccccc2)CC1	7	39*	-32	42*	4
CN(CCCNC(=O)CCC(=O)N1CCOc2ccccc21)Cc1ccccc1	x	0	-1	-2	x
CCOC(=O)C1CCCN(C(=O)C2c3ccccc3Oc3ccccc32)C1 (stereo not drawn)	0	35*	-4	44*	0
Oc1ccc(Cl)cc1CNCc1ccc(F)c(F)c1	x	15	-16	18	x
SMILES	TRPN1 ag	V1aR counter	OXTR potentiator	OXTR ag	TRPML3 ag
CCOC(=O)/C(=C\C=C1/Sc2ccccc2N1CC)C(C)=O	30*	40*	-12	60*	20*
O=C(c1ccccc1)c1nn(-c2ccccc2)c2nnc(Cc3ccccc3)c(=O)n12	-1	0	2	-1	-2
COc1cc(C2NC(=S)NC(c3ccccc3)=C2C(C)=O)cc(Cl)c1OCC(=O)O (stereo not drawn)	-1	0	0	0	0
COc1ccc(N=CC2=C(Nc3ccc(OC)cc3)c3c(C)nn(-c4ccccn4)c3CC2)cc1	6	21*	-7	10	6
CC(C)(C)c1ccc(NC(=O)C2=CC=CN3CCS(=O)(=O)N=C23)cc1	x	2	-9	4	x
CC(=O)c1c(C)[nH]c(C(=O)CN2C(=O)NC(C)(c3ccc4c(c3)OCO4)C2=O)c1C (stereo not drawn)	x	8	-6	6	x
CCCCCCn1c(=O)[nH]c2nc3cc(N)c(C)cc3nc2c1=O	42*	x	x	x	15*
COc1ccc(Nc2sc(C(=O)c3ccc(Cl)cc3)c(N)c2C(=O)Nc2ccccc2OC)cc1	12	40*	-26	47*	11
COc1cccc2cc(-c3nnc(SCC(=O)Nc4ccc(NC(C)=O)cc4)n3C)oc12	x	5	0	0	x
COc1cc(/C=C(\C#N)c2nc3ccccc3n2C)cc(OC)c1O	37*	29*	-5	26*	17*
S=C(Nc1ccc(Cl)cc1)NC1CC2CCC(C1)N2Cc1ccccc1 (stereo not drawn)	5	14	-12	21*	4
C=CCn1c(SCC)nc(O)cc1=O	1	60*	-5	29*	1
C#CCOCCOCCOCCNc1nc(N2CCN(C(=O)CCCCCCCCCCNC(=O)[C@H](CCCCN)n3cc(C)nn3)CC2)nc(N2CCN(C(=O)CCCCCCCCCCNC(=O)[C@@H]([C@H](C)CC)n3cc(CCCCCN)nn3)CC2)n1	x	38*	-13	3	x
Cn1c(=O)c(C(=O)NNC(=O)c2cccc(Cl)c2)c(O)c2ccccc21	x	0	-1	1	x
C[C@H]1COC(=O)[C@H](Cc2ccc(F)cc2)C/C=C\C[C@@H](CC(=O)NCCO)C(=O)N1	x	1	-3	2	x
CC(C)c1cc(-c2cc(C(=O)NCc3ccccc3)on2)nc(NCC2CC2)n1	x	35*	-18	31*	x
COC(=O)c1sc2ncn(CC(=O)NCCc3ccc(OC)c(OC)c3)c(=O)c2c1C	-1	1	-8	0	1
CC(Cn1cncn1)C(=O)N1CCN(S(=O)(=O)c2ccccc2)CC1 (stereo not drawn)	x	1	-6	0	x
O=[N+]([O-])c1cccc(C2NCC(c3ccccc3Cl)c3c2[nH]c2ccccc32)c1 (stereo not drawn)	2	345*	-22	243*	1
COc1ccc(/C=N/NC(=O)c2ccncc2)cc1CSc1nc2ccccc2s1	0	2	-7	1	0
O=c1nc(/C=C/c2ccc(-c3ccc(F)cc3)o2)cc(C(F)(F)F)[nH]1	1	15	-10	9	2
